Sampled rows, rich in hits. Any-hit rate of the full collection: about 4.9%.
STAT3 activator – STAT3 signaling activation | U3A cells, IL-6 STAT3-luciferase reporter, luminescence; 100% = signal with IL-6 EC80 alone | activation (% of control), % at 5.6 µM | hit rate 0.91% among 190,000 | AID 871;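 active means activation above the screen-wide mean of compound activation plus 3 SD, cut at about 130% in these data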;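 further: 0% = background luminescence of wells with medium and substrate only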
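Material: human U3A cells carrying STAT3-luciferase construct. Measured by: reporter luminescence signal. Timing: compound 1 h, then IL-6 6 h at 37 °C.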
STAT3 inh – reduces IL-6 driven STAT3 reporter signal | U3A cells, IL-6 STAT3-luciferase reporter, luminescence; host cell line lacks STAT1 | inhibition, % at 5.5 µM | hit rate 0.89% among 190,000 | AID 862;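 active means inhibition above the mean inhibition across all screened compounds plus 3 SD, cut at about 44% in these data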;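 further: 0% = DMSO only wells and 100% = 100 µM nifuroxazide control wells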
STAT1 act – activators of IFN-gamma induced STAT1 signaling. AID 932. hit rate 2.6% among 200,000. NIH 3T3 STAT1-luciferase reporter, luminescence; 100% = IFN-gamma alone, no compound. activation (% of control), % at 5.5 µM;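 active means activation above the screen-wide mean activation plus 3 SD, cut at about 130% in these data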;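 further: raw ratio to IFN-gamma control signal so 100% means no change and 0% no light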
NF-kB neuron act – raises NF-kB expression in human neuronal cells; fold change at 12.5 µM; AID 1239; NF-kB reporter expression; hits give high values; hit rate 1.6% among 190,000; in the data active means fold change above about 3.3
STAT1 blocker – inhibitors of IFN-gamma induced STAT1 signaling. NIH 3T3 STAT1-luciferase reporter, luminescence. inhibition, % at 5.5 µM. hit rate 0.35% among 200,000;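 active means inhibition above a set limit, the mean inhibition across all tested compounds plus 3 SD, cut at about 34% in these data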;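 further: 0% = IFN-gamma with DMSO and 100% = IFN-gamma with 300 µM nifuroxazide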
APP 5'UTR act – activates APP 5'UTR luciferase reporter | SH-SY5Y APP 5'UTR luciferase reporter, luminescence; zero percent = DMSO vehicle wells | activation, % at 2 µM | hit rate 1% among 190,000;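 active means activation above a set limit, based on mean plus 3 SD of controls, cut at about 140% in these data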
An asterisk follows results filed as active; / = not tested or not shown.

SMILES | STAT3 activator | STAT3 inh | STAT1 act | NF-kB neuron act | STAT1 blocker | APP 5'UTR act
Cc1ccc(C(=O)/C=C/c2ccc3c(c2)OCO3)o1 | 94.0 | 10.2 | 104.8 | 1.8 | -5.4 | 20.9
Cc1ccc(C(=O)N2CCN(CCNC(=O)C(=O)NC(C)C)CC2)cc1 | 102.8 | 1.2 | 100.1 | 1.06 | -1.7 | 15.4
COCC(=O)Nc1cc(C(=O)NCCc2ccccc2)ccc1Cl | 95.9 | 8.3 | 144.7* | 1.84 | -49.2 | 73.8
O=C(CS(=O)(=O)c1c[nH]c2ccccc12)N1CCCCCC1 | 107.5 | -3.7 | 99.8 | 1.04 | 0.1 | 5.7
CSc1nc2ccc(NC(=O)c3nn(C(C)C)c(=O)c4ccccc34)cc2s1 | 84.4 | 17.1 | 99.5 | 0.76 | 0.6 | 4.4
Cc1ccc2nc(NC(=O)CCCC(=O)O)sc2c1 | 35.7 | 79.5* | 51.1 | 0.28 | 51.5* | -60.0
O=C(Nc1cccnc1)c1sc2cccc(F)c2c1Cl | 112.9 | -10.5 | 132.6* | 0.85 | -39.8 | 82.8
OC(COc1ccc2ccccc2c1Cl)CN1CCOCC1 (configuration not stated) | 102.2 | 1.8 | 134.3* | 2.07 | -37.8 | 39.9
CCOC(=O)c1ccc2nc(NC(=O)c3cccs3)sc2c1 | 80.4 | 28.0 | 140.4* | 6.99* | -43.8 | 57.7
COc1ccc(OCC(=O)Nc2ccccc2O)cc1 | 95.7 | 10.8 | 88.3 | 5.46* | 12.6 | 64.6
NCCCn1cnc2ccccc21 | 96.6 | 13.9 | 106.9 | 0.88 | -9.4 | 14.8
O=C1C2C3c4ccccc4C(c4ccccc43)C2C(=O)N1c1nc(-c2ccccc2)cs1 (configuration not stated) | 98.2 | 9.0 | 105.7 | 1.09 | -6.3 | -18.4
O=C(N/N=C/c1cc2c(cc1Br)OCO2)c1c[nH]c2ccccc12 | 90.0 | 14.4 | 143.4* | 0.91 | -50.7 | 93.9
O=C(NC(=S)Nc1ccc2c(c1)OCCO2)c1cccc2ccccc12 | 108.6 | -6.0 | 106.4 | 1.56 | -7.1 | 12.2
Cc1ccc2c(c1)N=C(c1ccc(Cl)cc1)CO2 | 106.6 | -6.4 | 147.8* | 3.57* | -51.9 | 72.1
Cc1ccc(-n2c(C)cc(C(=O)COC(=O)c3c(C)noc3C)c2C)cc1 | 89.3 | 16.2 | 129.3* | 3.47* | -31.6 | 72.3
Cc1c(-n2c(SCC(N)=O)nc3ccccc3c2=O)c(=O)n(-c2ccccc2)n1C | 97.6 | 5.3 | 97.7 | 1.56 | 1.8 | 20.6
NC(=O)c1ccccc1NC(=O)/C=C/c1cccc(Cl)c1 | 96.2 | 15.6 | 131.2* | 1.59 | -34.7 | 90.6
Clc1ccc(-c2csc(N/N=C\c3cccnc3)n2)cc1 | 90.0 | 12.2 | 105.5 | 1.21 | -6.3 | 21.9
COc1cccc(CNc2ccc(Br)cn2)c1O | 76.6 | 29.0 | 106.0 | 6.26* | -6.6 | 151.6*
COc1cccc(/C=N\NC(=O)Cn2nnc3ccccc32)c1O | 108.4 | -7.5 | 105.2 | 3.3* | -7.5 | -0.1
Cc1cc(C)nc(NC(=O)c2cc3ccccc3o2)n1 | 90.4 | 20.6 | 102.3 | 1.09 | -2.5 | -9.0
O=C(/C=C/Nc1ccc(F)c(F)c1)c1ccc(Br)cc1 | 97.2 | 1.9 | 141.1* | 8.07* | -43.6 | 163.4*
O=C(CCc1nc2ccccc2[nH]1)NCc1ccc2c(c1)OCO2 | 100.2 | -0.3 | 97.7 | 0.88 | 2.5 | 4.8
Oc1ccccc1-c1n[nH]c(=S)n1Cc1ccco1 | 98.7 | 7.4 | 103.2 | 0.98 | -3.4 | -5.1
SMILES | STAT3 activator | STAT3 inh | STAT1 act | NF-kB neuron act | STAT1 blocker | APP 5'UTR act
O=C(COC(=O)Cc1c[nH]c2ccccc12)Nc1cccc2ccccc12 | 112.4 | -16.5 | 85.3 | 1.22 | 16.4 | 3.9
CCc1ccc(-c2csc(-c3c[nH]c4ccccc34)n2)cc1 | 112.5 | -14.3 | 131.8* | 2.69 | -35.7 | 40.0
O=C(Nc1cc2c(oc1=O)CCCC2=O)c1ccc(Cl)cc1 | 91.8 | 15.7 | 136.3* | 1.39 | -39.8 | 18.5
O=C(Nc1ccc(NC(=O)C2CCCCC2)nc1)c1cccs1 | 107.1 | -7.2 | 132.4* | 1.9 | -36.6 | 49.0
Cc1cc(C)n2nc3ccccc3c2n1 | 120.3 | -18.7 | 102.3 | 1.46 | -2.5 | -9.2
CC(=O)c1c(C)[nH]c(C(=O)OCC(=O)NCCc2ccc(F)cc2)c1C | 98.2 | 7.3 | 92.9 | 0.97 | 7.7 | 12.9
Cn1c(NC(=S)Nc2ccccc2)nc2ccccc21 | 82.5 | 21.2 | 141.5* | 1.12 | -47.3 | 160.3*
CN(C)/C=C1/N=C(c2ccccc2)OC1=O | 86.2 | 21.3 | 106.1 | 1.41 | -6.6 | -6.4
CCn1cnc2cc([N+](=O)[O-])ccc21 | 98.4 | 3.2 | 106.3 | 1.03 | -8.3 | 20.8
O=C(O)/C=C/C(=O)Nc1ccccc1-c1ccccc1NC(=O)/C=C/C(=O)O | 103.6 | -3.9 | 99.3 | 0.98 | 0.8 | /
CCCCCCNC(=O)c1c(N)n(/N=C/c2ccco2)c2nc3ccccc3nc12 | 108.4 | -10.0 | 135.3* | / | -38.3 | -5.6
N/C(=N\OC(=O)CCCOc1ccc(Cl)cc1Cl)c1ccncc1 | 97.5 | 7.8 | 104.0 | 1.08 | -7.4 | -1.1
O=C(/C=C\Nc1cccc(F)c1)c1ccc2c(c1)OCO2 | 21.1 | 95.7* | 63.3 | 2.27 | 51.5* | 196.0*
Fc1cccc(/C=N/NC(=S)Nc2ccccc2Cl)c1 | 98.9 | 2.2 | 131.1* | 1.67 | -34.8 | 14.4
CCCCOc1ccc(C(=O)NCCc2cccs2)cc1 | 109.9 | -6.8 | 134.5* | 2.53 | -40.1 | 52.8
Cc1ccc(C(=O)COc2ccccc2N2C(=O)c3ccccc3C2=O)cc1 | 100.1 | 2.1 | 109.2 | 1.13 | -10.3 | 84.9
O=C(CCCOc1ccccc1)NC(=S)Nc1ccccc1 | 94.0 | 10.8 | 100.8 | 1.32 | -2.9 | 16.9
CCOC(=O)c1ccc(NCc2nc3ccccc3n2C)cc1 | 96.7 | 7.6 | 138.8* | 2.87 | -42.4 | 85.5
Cc1ccnc(NC(=O)c2sc3cc(Cl)ccc3c2Cl)c1 | 100.2 | 5.0 | 111.3 | 3.57* | -12.5 | 171.0*
CCOc1ccc(-n2c(SCC(=O)Nc3cc(OC)c([N+](=O)[O-])cc3C)nc3ccccc32)cc1 | 93.6 | 7.5 | 94.6 | 0.84 | 6.0 | 15.7
CCc1ccc(-c2ccc(C(=O)C(F)(F)F)[nH]2)cc1 | 105.8 | -6.9 | 123.6 | 4.46* | -25.8 | 179.1*
CCOC(=O)c1cnc(SCC(=O)c2ccccc2)nc1N | 97.6 | 8.1 | 144.2* | 3.73* | -48.3 | 111.9
O=C(CCN1C(=O)c2ccccc2C1=O)N1CCOCC1 | 98.4 | 4.9 | 100.8 | 1.32 | 0.7 | 16.2
CC(=O)NC(=S)Nc1sc2c(c1C(N)=O)CCC(C)C2 (configuration not stated) | 98.2 | 5.4 | 131.6* | 3.52* | -36.6 | 65.3
Cc1ccc(-c2ccc(C3C(C#N)=C(N)Oc4n[nH]c(C)c43)o2)cc1 (configuration not stated) | 135.7* | -40.6 | 116.8 | 0.8 | -18.7 | -4.6

Assay outcomes: PubChem, several laboratories
